Screens: PubChem, several laboratories
PKA-R1A activ: activators of PKA-R1A holoenzyme, primary screen, biochemical, fluorescence polarization, Cy5-IP20, bovine R1A, mouse PKAc; cAMP-dependent protein kinase type I-alpha regulatory subunit (Bos taurus) + …; PKA-R1A dissociation; scaled: DMSO 0%, 113 µM cGMP 100%; activation, % at 11.4 µM; 0.083% of 340,000 active; AID 504707, 2011;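 active means percent activation above the mean of all tested compounds plus 3 SD, cut at about 19% in these data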;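 further: higher means more PKAc released from R1A so a rise in polarization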
ATG4B inhibitor: ATG4B protease inhibitors, primary screen, biochemical, fluorescence, uHTS. ATG4B cleavage of LC3-PLA2, NBD-HPC fluorescence, 1 h. inhibition, % at 8.33 µM. AID 504462, 2011. 0.51% of 340,000 active; in the data active means inhibition above about 40%
PKA-R2B activ: activators of PKA-R2B holoenzyme, primary screen, biochemical, fluorescence polarization, Cy5-IP20, human; PKA-R2B holoenzyme dissociation; R2B truncated from residue 108, S112A mutant; 0% DMSO only, 100% 113 µM cGMP; activation, % at 11.4 µM; 0.079% of 340,000 active; AID 504700, 2011;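 active means activation above a cutoff set at the mean over all compounds plus 3 SD, cut at about 18% in these data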;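 further: higher means more holoenzyme dissociation and a rise in polarization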
HKDC1 inh: HKDC1 hexokinase inhibitors, primary screen, biochemical, fluorescence, uHTS | Q2TB90 | 0.16% of 340,000 active | recombinant HKDC1, G6PDH/diaphorase resazurin coupled fluorescence | inhibition, % at 20 µM | AID 493160, 2011;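 active means inhibition above about 35% when tested at 20 µM, limit read from the data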;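 further: plate controls were DMSO wells with enzyme for no effect and DMSO wells lacking enzyme for full effect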
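Assay system: in-house recombinant HK5 (HKDC1) enzyme. Input: HKDC1 at 5 µg/mL. Medium: Tris pH 8.0 buffer with MgCl2, Tween-20, BSA, BME. Dosing: single 20 µM dose. Schedule: 90 min reaction incubation at room temperature, dark. Signal: resazurin-to-resorufin fluorescence via G6PDH and diaphorase coupling, 525/613 nm. Controls: DMSO-enzyme wells negative, buffer-substituted wells positive.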
PfG6PD inh: PfG6PD enzyme inhibitors, primary screen, biochemical, fluorescence intensity, uHTS; AID 504690, 2011; glucose-6-phosphate dehydrogenase-6-phosphogluconolactonase (Plasmodium falciparum 3D7); PfGluPho enzyme, NADPH resazurin-diaphorase fluorescence; 0.78% of 350,000 active; inhibition, % at 20 µM;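 active means inhibition reaching at least a set limit at 20 µM in the primary screen, cut at about 59% in these data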;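 further: 0% = DMSO wells with substrate and 100% = DMSO wells lacking glucose-6-phosphate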
T cell modulator: modulators of CD8 T cell-vesicle binding, primary screen, mouse 2C CD8+ T cells, flow cytometry | 2C CD8+ T cell-vesicle binding; hits give low values | response (vesicle binding), % at 7 µM | 0.068% of 330,000 active | AID 2052, 2009;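 active means response, share of CD8 T cells binding vesicles, and their 90th percentile fluorescence all below set limits, cut at about 80% in these data, passing the limit was not always enough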;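 further: values below 100% mean blocked vesicle binding to the CD8+ T cells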
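Material: 2C TCR transgenic mouse naive CD8+ T cells, MACS-purified. Also added: QL9-charged Drosophila Ld/ICAM-1/B7-1 vesicles. Timing: binding 1.5 h at 37 °C. Measured by: high-throughput flow cytometry with anti-B7-1 and anti-CD8 staining. Read-out: percent CD8+ FL2 mean versus row control. Controls: Unloaded micro-vesicles (low), QL9 vesicles with 0.7% DMSO (high).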
PfGluPho conf: PfG6PD inhibitors, hit retest, confirmation, biochemical, fluorescence intensity, single concentration; inhibition, % at 20 µM; AID 504753, 2011; recombinant PfGluPho, NADPH-diaphorase-resazurin fluorescence; shares compounds with PfG6PD inh; 34% of 2,400 active;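 active means inhibition of at least 50% at 20 µM in any single replicate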;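 further: 0% = DMSO with substrate and 100% = DMSO lacking glucose-6-phosphate substrate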
Diaph ctr 10uM: diaphorase inhibitors and chemical oxidizers, confirmation, counter-screen for P. falciparum G6PD inhibitor project, biochemical, fluorescence intensity, 10 µM NADPH | shares compounds with PfG6PD inh | diaphorase-coupled resazurin reduction, NADPH 10 uM | inhibition, % at 20 µM | 39% of 820 active | AID 504862, 2011;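 active means average inhibition reaching 50% or more with the compound at 20 µM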;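 further: resorufin red fluorescence formed as diaphorase reduces resazurin using NADPH; 0% = DMSO with enzyme and 100% = DMSO without enzyme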
Diaph ctr 30uM: diaphorase inhibitors and chemical oxidizers, confirmation, counter-screen for P. falciparum G6PD inhibitor project, biochemical, fluorescence intensity, 30 µM NADPH; shares compounds with PfG6PD inh; Diaphorase/resazurin coupled assay, resorufin fluorescence; inhibition, % at 20 µM; 29% of 820 active; AID 504863, 2011;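 active means inhibition averaging 50% or more, tested at 20 µM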;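 further: 0% = DMSO with enzyme and 100% = DMSO wells lacking diaphorase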
* marks the source's active call; other numbers are inactive results; i = inactive; · = no result given. Shown are actives, neighbours in structure and some others; about 1.6% of the full set was active somewhere.

SMILES | PKA-R1A activ | ATG4B inhibitor | PKA-R2B activ | HKDC1 inh | PfG6PD inh | T cell modulator | PfGluPho conf | others
CN1CCc2cccc3c2[C@H]1Cc1ccc(O)c(O)c1-3 | 5 | -1 | -4 | 4 | 87* | 722 | 89* | Diaph ctr 10uM=21;Diaph ctr 30uM=3
CCN(CC)CCN1C(=O)C2C(C(=O)Nc3cc(C)cc(C)c3)C3C=CC2(O3)C1C(=O)NC1CCCCC1 (stereo not drawn) | 4 | 3 | 5 | -2 | -19 | 329 | ·
CCOc1ccc(-n2cc(-c3ccc(OC)c(OC)c3)[nH]c2=S)cc1 | -14 | -10 | -1 | 3 | 66* | 116 | 30
COc1ccc(OC)c2c1C(=O)C(Cl)=C(Cl)C2=O | -3 | 3 | 3 | 24 | 125* | 255 | 112* | Diaph ctr 10uM=81*;Diaph ctr 30uM=42
O=S(=O)(c1ccccc1)N1CCN=C1SCc1c(F)cccc1Cl | -6 | 25 | 11 | -1 | 106* | 573 | 32
COc1ccc(C2=NN(CC(=O)NCC(OC)OC)C(=O)CC2)cc1 | -2 | -7 | 0 | 2 | -1 | 187 | ·
O=S(=O)(c1ccc(N2CCOCC2)c(Cl)c1)N1CCOCC1 | 0 | 8 | 6 | 4 | -12 | 332 | ·
COc1cc(SC)ccc1C(=O)Nc1ccc2ncccc2c1 | -5 | -24 | 0 | -2 | 81* | 228 | 12
Oc1c(Cl)cc(Cl)cc1/C=C/c1ccc2cccc(O)c2n1 | -4 | 30 | -3 | -8 | 81* | 498 | 16
Cc1cccc(C(=O)NC(=S)Nc2ccccc2C(F)(F)F)c1 | -9 | 22 | -2 | -6 | 29 | 160 | ·
CCN(CC)c1ccc(NC(=O)c2ccccc2)cc1S(=O)(=O)Nc1ccccc1OC | -13 | -1 | -5 | -14 | 74* | 227 | 31
CC1=CC(C)(C)Nc2ccc(OC(=O)CN3C(=O)c4cccc5cccc(c45)C3=O)cc21 | 0 | 1 | 8 | 26 | 91* | 279 | 85* | Diaph ctr 10uM=39;Diaph ctr 30uM=25
Cn1c2ccccc2c(=O)c2cc(C#Cc3ccc(N)cc3)ccc21 | 12 | 4 | 8 | -2 | 79* | 499 | 42
O=C(O)CCN1C(=O)/C(=C/c2ccc(-c3nc4ccccc4s3)o2)SC1=S | 6 | 7 | -6 | -3 | 5 | 144 | ·
CCN(CC(=O)Nc1ccc(NC(C)=O)cc1)C(=O)CSCc1c(C)noc1C | -6 | -7 | 3 | 0 | -1 | 456 | ·
CCOc1ccc(NC2=CC(=O)C(=O)c3ccccc32)cc1 | 4 | -6 | -8 | 22 | 29 | · | ·
Cc1cccn2c(=O)c3cc(C(=O)NC4CCCCC4)c(=N)n(Cc4ccccc4)c3nc12 | 7 | -1 | 3 | -3 | 70* | 587 | -1
N#Cc1cc2ccc(N3CCOCC3)cc2cc1C#N | -3 | -21 | 2 | 20 | 63* | 319 | 29
CCOc1ccc(NC(=O)C(C)C(Cc2ccc(C)cc2)C(=O)O)cc1 (stereo not drawn) | 5 | 2 | 4 | -2 | -6 | 164 | ·
S=c1[nH]nc(Nc2ccc(Cl)cc2)s1 | 2 | -1 | -14 | -2 | 65* | 506 | 36
CCOC(=O)C1=C(COC(=O)C2CC(=O)N(c3ccccc3CC)C2)NC(=O)NC1C (stereo not drawn) | 2 | · | 9 | · | -2 | · | ·
